Laboratory results: ChEMBL document CHEMBL1133191, “Non-amidine-containing 1,2-dibenzamidobenzene inhibitors of human factor Xa with potent anticoagulant and antithrombotic activity” (J Med Chem, 2000)

What was measured:
[1] = target: Coagulation factor X (Homo sapiens) (UniProt P00742); test: Binding affinity for human Coagulation factor X
How it was run: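 Apparent association constant with human factor Xa, determined by the method the paper cites. Each value is the mean of at least three separate experiments, with standard deviation under 20%.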

Homo sapiens = species on record: Homo sapiens; test: Prothrombin time activity, concentration required to double the time of clot formation in the prothrombin time assay; type: functional
How it was run: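 Prothrombin time clotting assay run as described in a cited reference. The value is the compound concentration (μM) that doubles the time to clot formation. It is the mean of at least three separate experiments, with standard deviation under 20%.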

[2] = target: Vitamin K-dependent protein C (Homo sapiens) (UniProt P04070); test: Measured for apparent association constant (binding affinity) for activated protein C
Sequence of Vitamin K-dependent protein C (Homo sapiens) (P04070 43-197 limits assumed): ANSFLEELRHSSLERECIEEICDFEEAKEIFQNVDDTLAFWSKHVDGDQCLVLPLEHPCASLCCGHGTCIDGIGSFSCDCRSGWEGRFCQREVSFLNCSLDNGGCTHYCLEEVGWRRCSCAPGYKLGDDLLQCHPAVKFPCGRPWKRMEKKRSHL
Sequence of Vitamin K-dependent protein C (Homo sapiens) (P04070 212-461 limits assumed): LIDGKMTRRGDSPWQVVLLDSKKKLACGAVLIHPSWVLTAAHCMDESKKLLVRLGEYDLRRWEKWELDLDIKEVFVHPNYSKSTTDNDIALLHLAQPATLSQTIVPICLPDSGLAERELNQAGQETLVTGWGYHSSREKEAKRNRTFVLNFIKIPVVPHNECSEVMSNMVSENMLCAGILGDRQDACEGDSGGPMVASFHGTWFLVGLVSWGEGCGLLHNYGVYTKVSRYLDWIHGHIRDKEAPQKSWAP

[3] = target: Coagulation factor XI (Homo sapiens) (UniProt P03951); test: Measured for apparent association constant (binding affinity) for Coagulation factor XI
Sequence of Coagulation factor XI (Homo sapiens) (P03951 19-387 limits assumed): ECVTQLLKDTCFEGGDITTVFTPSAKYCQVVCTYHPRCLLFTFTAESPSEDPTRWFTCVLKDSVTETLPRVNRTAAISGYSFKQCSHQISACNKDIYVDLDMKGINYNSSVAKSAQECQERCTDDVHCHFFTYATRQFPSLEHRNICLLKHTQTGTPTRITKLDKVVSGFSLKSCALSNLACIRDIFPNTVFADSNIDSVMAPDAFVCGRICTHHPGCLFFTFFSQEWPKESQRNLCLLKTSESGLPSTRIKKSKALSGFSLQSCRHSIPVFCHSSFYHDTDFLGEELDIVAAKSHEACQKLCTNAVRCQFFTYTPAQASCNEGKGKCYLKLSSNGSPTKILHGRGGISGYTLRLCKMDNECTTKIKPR
Sequence of Coagulation factor XI (Homo sapiens) (P03951 388-625 limits assumed): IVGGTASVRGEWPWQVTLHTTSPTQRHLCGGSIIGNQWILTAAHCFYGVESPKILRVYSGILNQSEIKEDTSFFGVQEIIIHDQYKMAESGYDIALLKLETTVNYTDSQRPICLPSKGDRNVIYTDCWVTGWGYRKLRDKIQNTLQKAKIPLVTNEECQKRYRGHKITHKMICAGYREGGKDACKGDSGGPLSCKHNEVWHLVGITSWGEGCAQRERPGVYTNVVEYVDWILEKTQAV

[4] = target: T1, Coagulation factor XII (Homo sapiens) (UniProt P00748); test: Measured for apparent association constant (binding affinity) for Coagulation factor XII
T1 sequence (whole entry): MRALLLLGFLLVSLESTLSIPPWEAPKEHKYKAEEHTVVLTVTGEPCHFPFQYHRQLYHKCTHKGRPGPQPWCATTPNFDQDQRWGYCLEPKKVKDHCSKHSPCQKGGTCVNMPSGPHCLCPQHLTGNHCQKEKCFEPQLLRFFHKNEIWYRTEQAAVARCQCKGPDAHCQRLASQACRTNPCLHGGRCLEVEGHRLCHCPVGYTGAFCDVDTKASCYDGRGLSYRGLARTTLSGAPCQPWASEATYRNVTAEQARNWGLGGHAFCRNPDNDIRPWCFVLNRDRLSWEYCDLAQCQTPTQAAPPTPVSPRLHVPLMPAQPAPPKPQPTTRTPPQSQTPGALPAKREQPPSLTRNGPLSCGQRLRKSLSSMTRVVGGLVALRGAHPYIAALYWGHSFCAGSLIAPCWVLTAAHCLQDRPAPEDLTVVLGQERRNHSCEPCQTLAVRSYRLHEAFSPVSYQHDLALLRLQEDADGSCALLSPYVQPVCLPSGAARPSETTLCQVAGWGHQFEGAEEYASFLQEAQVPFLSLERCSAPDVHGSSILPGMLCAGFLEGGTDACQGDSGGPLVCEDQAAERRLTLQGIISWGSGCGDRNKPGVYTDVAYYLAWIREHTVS

[5] = Measured for apparent association constant (binding affinity) for Factor IIa
[6] = target: Tissue-type plasminogen activator (Homo sapiens) (UniProt P00750); test: Measured for apparent association constant (binding affinity) for Tissue type plasminogen activator
Sequence of Tissue-type plasminogen activator (Homo sapiens) (P00750 36-562 limits assumed): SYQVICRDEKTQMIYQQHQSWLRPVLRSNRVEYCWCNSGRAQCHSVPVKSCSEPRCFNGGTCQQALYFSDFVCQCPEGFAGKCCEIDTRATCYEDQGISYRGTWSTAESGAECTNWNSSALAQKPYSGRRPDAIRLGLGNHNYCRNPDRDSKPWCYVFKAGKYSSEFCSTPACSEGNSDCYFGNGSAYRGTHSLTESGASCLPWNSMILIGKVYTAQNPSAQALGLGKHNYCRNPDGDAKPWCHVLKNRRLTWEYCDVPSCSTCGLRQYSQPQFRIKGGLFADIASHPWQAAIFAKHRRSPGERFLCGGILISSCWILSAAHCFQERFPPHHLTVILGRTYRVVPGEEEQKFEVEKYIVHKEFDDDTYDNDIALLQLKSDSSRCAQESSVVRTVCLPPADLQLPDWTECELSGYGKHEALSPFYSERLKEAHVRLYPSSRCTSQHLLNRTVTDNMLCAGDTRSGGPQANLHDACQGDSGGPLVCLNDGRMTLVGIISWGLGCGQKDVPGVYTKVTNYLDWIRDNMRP

[7] = target: T2, Serine protease 1 (Bos taurus) (UniProt P00760); test: Measured for apparent association constant (binding affinity) for trypsin (bovine)
T2 sequence (whole entry): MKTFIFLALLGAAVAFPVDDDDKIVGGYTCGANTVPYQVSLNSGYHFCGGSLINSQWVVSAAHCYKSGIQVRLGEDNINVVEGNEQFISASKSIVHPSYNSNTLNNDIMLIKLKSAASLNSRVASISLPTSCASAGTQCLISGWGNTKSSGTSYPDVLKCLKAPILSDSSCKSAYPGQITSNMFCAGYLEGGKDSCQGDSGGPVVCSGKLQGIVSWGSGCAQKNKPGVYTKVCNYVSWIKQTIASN

[8] = target: Urokinase-type plasminogen activator (Homo sapiens) (UniProt P00749); test: Measured for apparent association constant (binding affinity) for Urokinase-type plasminogen activator
[9] = target: Plasminogen (Homo sapiens) (UniProt P00747); test: Measured for apparent association constant (binding affinity) for plasmin
Sequence of Plasminogen (Homo sapiens) (P00747 whole entry, looked up): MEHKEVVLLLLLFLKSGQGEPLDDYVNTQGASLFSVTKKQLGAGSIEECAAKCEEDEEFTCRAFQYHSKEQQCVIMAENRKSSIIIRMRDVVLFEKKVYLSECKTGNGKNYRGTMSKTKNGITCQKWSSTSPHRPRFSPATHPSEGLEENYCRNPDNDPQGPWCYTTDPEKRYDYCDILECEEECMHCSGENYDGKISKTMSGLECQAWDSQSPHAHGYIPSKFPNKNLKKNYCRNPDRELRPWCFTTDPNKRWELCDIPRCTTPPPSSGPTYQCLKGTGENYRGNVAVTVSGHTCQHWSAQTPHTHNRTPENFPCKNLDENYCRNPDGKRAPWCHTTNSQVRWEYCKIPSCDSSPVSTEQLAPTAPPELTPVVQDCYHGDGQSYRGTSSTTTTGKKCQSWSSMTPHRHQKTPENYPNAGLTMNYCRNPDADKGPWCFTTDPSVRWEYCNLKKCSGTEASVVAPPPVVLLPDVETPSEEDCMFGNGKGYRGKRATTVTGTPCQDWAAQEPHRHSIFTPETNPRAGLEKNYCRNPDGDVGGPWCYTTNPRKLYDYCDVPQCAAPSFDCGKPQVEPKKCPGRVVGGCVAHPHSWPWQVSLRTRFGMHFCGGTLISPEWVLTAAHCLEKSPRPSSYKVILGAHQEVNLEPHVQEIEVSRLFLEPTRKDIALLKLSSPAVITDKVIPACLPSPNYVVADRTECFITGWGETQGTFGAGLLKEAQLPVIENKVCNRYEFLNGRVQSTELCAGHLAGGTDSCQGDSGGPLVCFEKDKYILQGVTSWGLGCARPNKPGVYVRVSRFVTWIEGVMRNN

[10] = target: Prothrombin (Homo sapiens) (UniProt P00734); test: Measured for apparent association constant (binding affinity) for Coagulation factor II

Sequence of Coagulation factor X (Homo sapiens) (P00742 41-179 limits assumed): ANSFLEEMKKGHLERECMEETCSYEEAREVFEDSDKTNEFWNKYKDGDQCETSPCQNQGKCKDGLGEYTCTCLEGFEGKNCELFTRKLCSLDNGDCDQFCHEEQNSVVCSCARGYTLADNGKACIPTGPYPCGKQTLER
Sequence of Coagulation factor X (Homo sapiens) (P00742 235-488 limits assumed): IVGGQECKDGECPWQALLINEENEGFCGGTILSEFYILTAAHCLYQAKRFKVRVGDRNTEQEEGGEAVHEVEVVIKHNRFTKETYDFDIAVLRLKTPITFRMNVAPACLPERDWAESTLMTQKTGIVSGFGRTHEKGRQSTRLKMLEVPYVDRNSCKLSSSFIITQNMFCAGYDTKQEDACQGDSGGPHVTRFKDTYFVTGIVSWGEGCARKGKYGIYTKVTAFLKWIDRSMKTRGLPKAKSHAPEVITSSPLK

| K ass [1] | SMILES | PT (Homo sapiens) [µM] | other results |
| --- | --- | --- | --- |
| 1.7e+07 l M-1 | COc1ccc(C(=O)Nc2ccccc2NC(=O)OC2CCN(c3ccncc3)CC2)cc1 | 2.6 |  |
| 6.2e+07 l M-1 | COc1ccc(C(=O)Nc2ccccc2NC(=O)NCC2CCN(c3ccncc3)CC2)cc1 | 0.96 | K ass [2]: < 10000 l M-1; K ass [3]: < 10000 l M-1; K ass [4]: < 10000 l M-1; K ass [5]: < 10000 l M-1; K ass [6]: < 10000 l M-1; K ass [7]: < 10000 l M-1; K ass [8]: < 10000 l M-1; K ass [9]: < 10000 l M-1 |
| 2.5e+06 l M-1 | COc1ccc(C(=O)Nc2ccccc2NC(=O)OCCC2CCN(c3ccncc3)CC2)cc1 | > 15 |  |
| 2e+07 l M-1 | COc1ccc(C(=O)Nc2ccccc2NC(=O)OCC2CCN(c3ccncc3)CC2)cc1 | 1.9 |  |
| 1.2e+07 l M-1 | COc1ccc(C(=O)Nc2ccccc2NC(=O)NC2CCN(c3ccncc3)CC2)cc1 | 2.4 |  |
| 2.3e+06 l M-1 | COc1ccc(C(=O)Nc2ccccc2NC(=O)C2CCN(c3ccncc3)CC2)cc1 | 9.7 |  |

Second part, the compound before the results:

| SMILES | K ass [1] | PT (Homo sapiens) [µM] | other results |
| --- | --- | --- | --- |
| CC(C)(C)c1ccc(C(=O)Nc2ccccc2NC(=O)NCC2CCN(c3ccncc3)CC2)cc1 | 40000 l M-1 |  |  |
| COc1ccc(C(=O)Nc2ccccc2NC(=O)c2ccc(-c3ccncc3)cc2)cc1 | 9.2e+06 l M-1 | 9.5 |  |
| CCOc1ccc(C(=O)Nc2ccccc2NC(=O)NCC2CCN(c3ccncc3)CC2)cc1 | 1.5e+07 l M-1 | 2.6 |  |
| CC(C)(C)c1ccc(C(=O)Nc2cc(C(=O)O)ccc2NC(=O)c2cccc(C(=N)N)c2)cc1 | 4.7e+08 l M-1 | 0.83 |  |
| COc1ccc(C(=O)Nc2ccc(O)cc2NC(=O)c2ccc(C(C)(C)C)cc2)cc1 | 6.6e+06 l M-1 | > 50 |  |
| O=C(NCC1CCN(c2ccncc2)CC1)Nc1ccccc1NC(=O)c1ccc(Cl)cc1 | 1e+08 l M-1 | 0.58 | K ass [2]: < 10000 l M-1; K ass [10]: 60000 l M-1; K ass [3]: < 10000 l M-1; K ass [4]: < 10000 l M-1; K ass [7]: < 10000 l M-1; K ass [8]: < 10000 l M-1; K ass [9]: 90000 l M-1 |
| O=C(NCC1CCN(c2ccncc2)CC1)Nc1ccccc1NC(=O)c1ccccc1 | 5.9e+06 l M-1 | 6.2 |  |
